# From ChEMBL document CHEMBL1139183, “Potent and selective xanthine-based inhibitors of phosphodiesterase 5” (Bioorg Med Chem Lett, 2007)
# Tests used:
# [1] = biological target: cGMP-specific 3',5'-cyclic phosphodiesterase (Homo sapiens, UniProt O76074); assay: Inhibition of human platelet PDE5 by [3H]cGMP scintillation proximity assay
# [2] = Inhibition of bovine PDE6 by [3H]cGMP scintillation proximity assay; design: species or system Bos taurus
# [3] = biological target: High affinity 3',5'-cyclic-AMP phosphodiesterase 7A (Homo sapiens, UniProt Q13946); assay: Inhibition of human recombinant PDE7A by […] scintillation proximity assay
# [4] = biological target: cGMP-dependent 3',5'-cyclic phosphodiesterase (Homo sapiens, UniProt O00408); assay: Inhibition of human platelet PDE2 by [3H]cGMP scintillation proximity assay
# [5] = biological target: 3',5'-cyclic-AMP phosphodiesterase 4B (Homo sapiens, UniProt Q07343); assay: Inhibition of human recombinant PDE4B by […] scintillation proximity assay
# [6] = biological target: 3',5'-cyclic-AMP phosphodiesterase 4D (Homo sapiens, UniProt Q08499); assay: Inhibition of human recombinant PDE4D by […] scintillation proximity assay
# [7] = Intrinsic clearance in human microsomes; format: ADME, Microsome
# [8] = Intrinsic clearance in dog microsomes; format: ADME, Canis lupus familiaris, Liver, Microsome
# [9] = Intrinsic clearance in rat microsomes; format: ADME, Microsome
# [10] = Inhibition of bovine PDE1 by [3H]cGMP scintillation proximity assay; design: species or system Bos taurus
# [11] = Volume of distribution at steady state in dog; format: ADME, organism-based, Canis lupus familiaris; details: in vivo, read-out: Vdss
# Procedure, shortened: (§1)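 Dog pharmacokinetics: clearance, half-life and Vss came from IV dosing. Bioavailability came from oral dosing at 2.5 mg/kg. Values are means ± SEM.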
# [12] = Oral bioavailability in dog at 2.5 mg/kg; format: ADME, organism-based, Canis lupus familiaris; details: in vivo; procedure, shortened: as §1
# [13] = Permeability from apical to basolateral side of Caco-2 cell membrane; format: ADME, cell-based; details: human
# [14] = Bioavailability in rat at 3.3 mg/kg, intraduodenally; format: ADME, organism-based; details: in vivo
# Procedure, shortened: (§2)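 Rat pharmacokinetics: IV bolus at 0.8 mg/kg gave clearance, half-life and Vss. […] Values are means ± SEM.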
# [15] = Volume of distribution at steady state in rat; format: ADME, organism-based; details: in vivo, read-out: Vdss; procedure, shortened: as §2
# [16] = Half life in rat at 0.8 mg/kg, iv; format: ADME, organism-based; design: dose 0.8 mg/kg, route intravenous; details: in vivo; procedure, shortened: as §2
# Adenosine receptor A1 = biological target: T1, Adenosine receptor A1 (Homo sapiens, UniProt P30542); assay: Inhibition of adenosine A1 receptor
# T1 sequence (P30542 whole entry): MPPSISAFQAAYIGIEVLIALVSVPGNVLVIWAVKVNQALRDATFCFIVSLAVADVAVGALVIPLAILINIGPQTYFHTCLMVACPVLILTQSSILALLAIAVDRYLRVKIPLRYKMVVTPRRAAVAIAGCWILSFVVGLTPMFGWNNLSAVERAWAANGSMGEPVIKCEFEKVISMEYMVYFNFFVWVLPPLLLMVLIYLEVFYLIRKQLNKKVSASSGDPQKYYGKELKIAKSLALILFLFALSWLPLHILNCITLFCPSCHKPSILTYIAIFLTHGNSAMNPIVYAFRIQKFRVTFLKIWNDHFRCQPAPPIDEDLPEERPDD
# Procedure, shortened: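 Binding was profiled in a contract Spectrum Screen panel of 111 receptors. Adenosine A1 activity was reported as Ki.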
# Phosphodiesterase 3 = Phosphodiesterase 3 (Homo sapiens, UniProt Q14432+Q13370); assay: Inhibition of human platelet PDE3 by [3H]cGMP scintillation proximity assay
# [17] = Half life in dog at 0.2 mg/kg, iv; format: ADME, organism-based, Canis lupus familiaris; design: dose 0.2 mg/kg, route intravenous; details: in vivo; procedure, shortened: as §1
# [18] = Clearance in rat at 0.8 mg/kg, iv; format: ADME, organism-based; design: dose 0.8 mg/kg, route intravenous; details: in vivo; procedure, shortened: as §2
# [19] = Clearance in iv dosed dog; format: ADME, organism-based, Canis lupus familiaris; details: in vivo; procedure, shortened: as §1
# [20] = Inhibition of adenosine transporter; design: species or system Homo sapiens
# 3',5'-cyclic-AMP phosphodiesterase 4D, sequence (Q08499 whole entry): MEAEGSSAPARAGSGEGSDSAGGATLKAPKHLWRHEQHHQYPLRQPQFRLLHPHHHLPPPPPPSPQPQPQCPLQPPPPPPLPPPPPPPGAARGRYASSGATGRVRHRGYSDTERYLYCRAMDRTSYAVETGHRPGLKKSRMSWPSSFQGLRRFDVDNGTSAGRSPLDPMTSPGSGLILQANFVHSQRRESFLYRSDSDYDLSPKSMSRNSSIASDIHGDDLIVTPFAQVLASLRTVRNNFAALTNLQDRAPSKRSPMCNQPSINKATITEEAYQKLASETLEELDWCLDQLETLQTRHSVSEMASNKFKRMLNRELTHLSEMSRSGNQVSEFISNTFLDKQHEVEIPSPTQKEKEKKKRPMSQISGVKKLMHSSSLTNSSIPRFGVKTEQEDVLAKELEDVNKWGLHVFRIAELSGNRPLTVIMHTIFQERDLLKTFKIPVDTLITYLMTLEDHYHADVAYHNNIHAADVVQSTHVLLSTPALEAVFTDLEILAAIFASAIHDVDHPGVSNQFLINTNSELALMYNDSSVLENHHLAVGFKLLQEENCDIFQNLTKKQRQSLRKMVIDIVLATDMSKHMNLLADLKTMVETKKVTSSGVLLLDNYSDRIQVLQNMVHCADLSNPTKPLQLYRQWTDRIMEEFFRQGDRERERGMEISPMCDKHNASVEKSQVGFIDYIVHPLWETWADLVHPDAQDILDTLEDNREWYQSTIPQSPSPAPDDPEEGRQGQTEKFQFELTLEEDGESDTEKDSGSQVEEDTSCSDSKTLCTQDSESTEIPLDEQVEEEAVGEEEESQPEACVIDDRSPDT
# High affinity 3',5'-cyclic-AMP phosphodiesterase 7A, sequence (Q13946 whole entry): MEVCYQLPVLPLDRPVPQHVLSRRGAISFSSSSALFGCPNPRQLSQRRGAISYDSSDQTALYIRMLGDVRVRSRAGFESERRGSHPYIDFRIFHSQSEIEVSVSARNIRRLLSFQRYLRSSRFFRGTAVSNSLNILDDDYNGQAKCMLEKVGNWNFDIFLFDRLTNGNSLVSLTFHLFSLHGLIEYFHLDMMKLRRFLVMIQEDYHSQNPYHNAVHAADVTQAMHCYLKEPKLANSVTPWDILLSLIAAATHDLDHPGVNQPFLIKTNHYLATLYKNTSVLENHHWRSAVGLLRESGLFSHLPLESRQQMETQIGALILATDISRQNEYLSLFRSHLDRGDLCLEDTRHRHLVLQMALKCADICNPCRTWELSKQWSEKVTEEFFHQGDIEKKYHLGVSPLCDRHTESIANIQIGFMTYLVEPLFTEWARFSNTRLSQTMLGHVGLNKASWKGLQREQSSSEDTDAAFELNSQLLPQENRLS
# cGMP-dependent 3',5'-cyclic phosphodiesterase, sequence (O00408 whole entry): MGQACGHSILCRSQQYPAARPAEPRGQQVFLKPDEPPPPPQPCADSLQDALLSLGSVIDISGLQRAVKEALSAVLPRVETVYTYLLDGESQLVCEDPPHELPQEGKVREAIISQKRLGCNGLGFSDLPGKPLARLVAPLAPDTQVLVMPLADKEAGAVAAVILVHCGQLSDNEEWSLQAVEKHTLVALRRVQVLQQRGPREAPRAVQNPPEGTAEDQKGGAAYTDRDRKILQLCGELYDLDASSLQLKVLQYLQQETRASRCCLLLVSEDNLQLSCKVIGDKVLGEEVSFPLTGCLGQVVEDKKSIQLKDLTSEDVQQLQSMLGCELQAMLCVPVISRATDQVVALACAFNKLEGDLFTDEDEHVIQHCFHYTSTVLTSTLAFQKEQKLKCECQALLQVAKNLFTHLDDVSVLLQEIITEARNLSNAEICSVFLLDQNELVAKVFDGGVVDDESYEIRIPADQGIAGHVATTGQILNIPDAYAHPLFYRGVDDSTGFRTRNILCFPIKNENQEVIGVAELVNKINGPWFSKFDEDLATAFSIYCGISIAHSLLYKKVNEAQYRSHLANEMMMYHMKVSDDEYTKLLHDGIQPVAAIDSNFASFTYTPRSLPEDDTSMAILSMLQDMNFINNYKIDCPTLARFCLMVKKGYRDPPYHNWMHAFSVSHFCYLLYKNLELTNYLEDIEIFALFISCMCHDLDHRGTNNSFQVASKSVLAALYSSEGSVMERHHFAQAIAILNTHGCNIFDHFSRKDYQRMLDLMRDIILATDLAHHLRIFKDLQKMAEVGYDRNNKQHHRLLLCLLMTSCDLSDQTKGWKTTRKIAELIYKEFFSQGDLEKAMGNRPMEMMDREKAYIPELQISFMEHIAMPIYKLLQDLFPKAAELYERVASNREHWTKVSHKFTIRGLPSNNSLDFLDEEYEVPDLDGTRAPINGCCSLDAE
# 3',5'-cyclic-AMP phosphodiesterase 4B, sequence (Q07343 whole entry): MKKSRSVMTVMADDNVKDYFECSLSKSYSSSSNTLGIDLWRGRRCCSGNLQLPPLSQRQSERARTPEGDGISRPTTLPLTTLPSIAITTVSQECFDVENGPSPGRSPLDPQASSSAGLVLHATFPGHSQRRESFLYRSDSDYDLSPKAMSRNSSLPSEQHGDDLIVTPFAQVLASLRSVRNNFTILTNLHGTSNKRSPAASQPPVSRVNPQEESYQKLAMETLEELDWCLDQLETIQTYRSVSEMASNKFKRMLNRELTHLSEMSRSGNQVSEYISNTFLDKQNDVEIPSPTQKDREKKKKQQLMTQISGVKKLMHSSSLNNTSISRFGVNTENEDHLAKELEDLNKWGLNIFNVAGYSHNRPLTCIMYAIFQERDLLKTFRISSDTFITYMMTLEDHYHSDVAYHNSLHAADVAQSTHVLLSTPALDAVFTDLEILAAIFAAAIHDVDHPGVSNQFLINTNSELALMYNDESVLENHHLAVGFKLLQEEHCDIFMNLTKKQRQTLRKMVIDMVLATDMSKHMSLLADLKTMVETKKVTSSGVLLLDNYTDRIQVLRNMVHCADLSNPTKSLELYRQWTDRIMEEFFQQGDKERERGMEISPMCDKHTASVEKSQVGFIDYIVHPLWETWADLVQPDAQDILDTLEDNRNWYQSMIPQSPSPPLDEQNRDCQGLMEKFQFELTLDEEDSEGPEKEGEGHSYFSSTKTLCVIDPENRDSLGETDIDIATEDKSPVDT
Structure (SMILES),IC50 [1] [µM],IC50 [2] [µM],IC50 [10] [µM],IC50 (Phosphodiesterase 3) [µM],further results
COc1ccc2c(Cc3nc4c([nH]3)c(=O)n(C)c(=O)n4CC(C)C)cncc2c1,0.051,0.247,,,
COc1ccc2cncc(Cc3nc4c([nH]3)c(=O)n(C)c(=O)n4CC(C)C)c2c1 [listing 1 of 2 here],,,,,IC50 [3]: > 10 µM; IC50 [4]: 4.6 µM; IC50 [5]: > 10 µM; IC50 [6]: > 10 µM
COc1ccc2cncc(Cc3nc4c([nH]3)c(=O)n(C)c(=O)n4CC(C)C)c2c1 [listing 2 of 2 here],,0.18,2.85,2.22,clearance [7]: 4 µL/min/mg; clearance [8]: 6 µL/min/mg; clearance [9]: 162 µL/min/mg; Vd [11]: 2.1 L/kg; bioavailability [12]: 103%; Papp A→B [13]: 13.8 ×10⁻⁶ cm/s; bioavailability [14]: 1%; Vd [15]: 2.9 L/kg; half-life [16]: 21 min; Ki (Adenosine receptor A1): 2.3 µM; half-life [17]: 63.4 min; clearance [18]: 118 mL/min/kg; clearance [19]: 28.7 mL/min/kg; Ki [20]: 2.8 µM
COc1cc2cncc(Cc3nc4c([nH]3)c(=O)n(C)c(=O)n4CC3CC3)c2cc1OC,0.02,0.823,1.32,1.64,
COc1cc2cncc(Cc3nc4c([nH]3)c(=O)n(C)c(=O)n4CC(C)C)c2cc1OC,0.009,0.389,0.417,0.299,Papp A→B [13]: 31.8 ×10⁻⁶ cm/s
COc1cc2c(Cc3nc4c([nH]3)c(=O)n(C)c(=O)n4CC(C)C)cnc(C)c2cc1OC,0.002,0.226,0.072,0.042,Papp A→B [13]: 0.9 ×10⁻⁶ cm/s
CC(C)Cn1c(=O)n(C)c(=O)c2[nH]c(Cc3cncc4ccccc34)nc21,0.034,0.857,7.29,1.85,
COc1cc2cncc(Cc3nc4c([nH]3)c(=O)n(C)c(=O)n4CC3CCCCC3)c2cc1OC,0.028,1.13,,,
COc1cc2cncc(Cc3nc4c([nH]3)c(=O)n(C)c(=O)n4CC(C)(C)C)c2cc1OC,0.008,0.294,2.79,1.06,Papp A→B [13]: 23.4 ×10⁻⁶ cm/s
CC(C)Cn1c(=O)n(C)c(=O)c2[nH]c(CC3CC4CCC3C4)nc21 (stereo unspecified),0.025,0.065,,,
COc1cc2cncc(C(C)c3nc4c([nH]3)c(=O)n(C)c(=O)n4CC(C)C)c2cc1OC (stereo unspecified),0.094,,,,
COc1cc2cncc(Cc3nc4c([nH]3)c(=O)n(C)c(=O)n4CC(C)CO)c2cc1OC (racemic),0.006,0.363,0.67,2.71,
C=C(C)Cn1c(=O)n(C)c(=O)c2[nH]c(Cc3cncc4cc(OC)c(OC)cc34)nc21,0.03,0.333,,,
COc1cc2cnc(C)c(Cc3nc4c([nH]3)c(=O)n(C)c(=O)n4CC(C)C)c2cc1OC,0.026,0.525,,,
COc1cc2cncc(Cc3nc4c(c(=O)n(C)c(=O)n4CC(C)C)n3C)c2cc1OC,0.553,,,,
COc1cc2cncc(Cc3nc4c([nH]3)c(=O)n(C)c(=O)n4Cc3ccc(NC(C)=O)cc3)c2cc1OC,0.042,0.471,,,
COc1cc2cncc(Cc3nc4c([nH]3)c(=O)n(C)c(=O)n4Cc3ccc(NS(=O)(=O)C(C)C)cc3)c2cc1OC,0.005,0.399,3.44,3.13,
COc1cc2cncc(Cc3nc4c([nH]3)c(=O)n(CC(C)C)c(=O)n4CC(C)C)c2cc1OC,0.462,,,,
CC(C)Cn1c(=O)n(C)c(=O)c2[nH]c(Cc3cncc4cc5c(cc34)OCO5)nc21,10,,,,
COc1ccc(Cn2c(=O)n(C)c(=O)c3[nH]c(Cc4cncc5cc(OC)c(OC)cc45)nc32)cc1OC,0.033,1.82,3.91,,
